From ChEMBL document CHEMBL1144553, “alpha-Biphenylsulfonylamino 2-methylpropyl phosphonates: enantioselective synthesis and selective inhibition of MMPs” (Bioorg Med Chem, 2007)

Experiments:
[1] = biological target: T1, Interstitial collagenase (Homo sapiens, UniProt P03956); assay: Inhibition of MMP1
T1 sequence (P03956 whole entry): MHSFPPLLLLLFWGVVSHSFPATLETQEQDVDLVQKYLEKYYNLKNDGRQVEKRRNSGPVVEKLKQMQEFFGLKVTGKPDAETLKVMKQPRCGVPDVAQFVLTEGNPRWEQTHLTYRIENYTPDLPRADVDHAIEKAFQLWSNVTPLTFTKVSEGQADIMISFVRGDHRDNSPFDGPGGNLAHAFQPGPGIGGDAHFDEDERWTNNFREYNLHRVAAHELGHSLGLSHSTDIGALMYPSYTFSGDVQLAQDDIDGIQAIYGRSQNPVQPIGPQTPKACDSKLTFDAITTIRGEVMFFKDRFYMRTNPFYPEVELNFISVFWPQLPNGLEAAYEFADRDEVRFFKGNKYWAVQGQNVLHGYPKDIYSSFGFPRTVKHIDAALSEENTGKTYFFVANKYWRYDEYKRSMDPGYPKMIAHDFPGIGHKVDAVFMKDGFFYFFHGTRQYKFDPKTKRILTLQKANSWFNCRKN
Outline: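 Pro-MMP-1 from a commercial source, activated with APMA (2 mM, 1 h, 37 °C). Enzyme at 0.20 nM final was preincubated 4 h at 25 °C with inhibitor at seven concentrations in Tris 50 mM pH 7.5, NaCl, CaCl2, Brij 35 and 1% DMSO. Mca-Lys-Pro-Leu-Gly-Leu-Dpa-Ala-Arg-NH2 was added and fluorescence (ex 325/em 400 nm) read every 15 s for 20 min, in triplicate. IC50 from Vi/Vo = 1/(1+[I]/IC50).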

[2] = biological target: 72 kDa type IV collagenase (Homo sapiens, UniProt P08253); assay: Inhibition of human recombinant MMP2 expressed in mouse myeloma cells; format: cell-based
Outline: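 Recombinant human pro-MMP-2 from transfected mouse myeloma cells, activated with APMA (2 mM, 1 h, 37 °C) and used at 2.9 nM final. It was preincubated 4 h at 25 °C with inhibitor (seven concentrations) in Tris 50 mM pH 7.5 buffer with 1% DMSO. Mca-Lys-Pro-Leu-Gly-Leu-Dpa-Ala-Arg-NH2 fluorescence (ex 325/em 400 nm) was read every 15 s for 20 min, in triplicate. IC50 from Vi/Vo = 1/(1+[I]/IC50).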

[3] = biological target: T2, Stromelysin-1 (Homo sapiens, UniProt P08254); assay: Inhibition of MMP3
Outline: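 Purchased MMP-3 at 1 nM final was preincubated with inhibitor (seven concentrations) for 4 h at 25 °C in Tris pH 7.5 assay buffer containing CaCl2, Brij 35 and 1% DMSO. Substrate was Mca-Arg-Pro-Lys-Pro-Val-Glu-Nva-Trp-Arg-Lys(Dnp)-NH2, with fluorescence (ex 325/em 400 nm) read every 15 s over 20 min, in triplicate. IC50 from initial velocities via Vi/Vo = 1/(1+[I]/IC50).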
Target sequence in this assay (P08254 whole entry): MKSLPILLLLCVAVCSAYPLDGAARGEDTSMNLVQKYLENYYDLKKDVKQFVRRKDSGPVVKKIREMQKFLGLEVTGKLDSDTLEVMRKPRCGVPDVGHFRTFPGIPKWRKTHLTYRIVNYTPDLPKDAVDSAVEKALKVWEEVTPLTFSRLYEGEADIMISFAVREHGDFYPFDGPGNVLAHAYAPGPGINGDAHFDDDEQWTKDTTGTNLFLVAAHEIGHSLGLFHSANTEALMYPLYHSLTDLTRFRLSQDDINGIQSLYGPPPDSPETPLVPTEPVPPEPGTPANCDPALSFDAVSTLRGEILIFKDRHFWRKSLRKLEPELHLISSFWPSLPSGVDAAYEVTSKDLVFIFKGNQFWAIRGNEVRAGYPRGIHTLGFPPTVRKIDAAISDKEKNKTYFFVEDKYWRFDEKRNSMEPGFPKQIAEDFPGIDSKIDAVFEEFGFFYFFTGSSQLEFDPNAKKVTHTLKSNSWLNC

[4] = biological target: T3, Matrilysin (Homo sapiens, UniProt P09237); assay: Inhibition of MMP7
T3 sequence (P09237 whole entry): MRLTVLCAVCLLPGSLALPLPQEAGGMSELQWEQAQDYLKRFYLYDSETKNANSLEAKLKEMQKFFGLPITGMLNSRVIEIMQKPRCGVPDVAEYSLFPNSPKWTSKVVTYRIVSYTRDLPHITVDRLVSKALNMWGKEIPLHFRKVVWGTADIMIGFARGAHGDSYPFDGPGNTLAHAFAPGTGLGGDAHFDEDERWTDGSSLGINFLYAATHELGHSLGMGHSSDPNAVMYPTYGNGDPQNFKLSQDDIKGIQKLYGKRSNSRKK
Outline: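 Pro-MMP-7 from a commercial source, activated with APMA (1 mM, 1 h, 37 °C) and used at 2.4 nM final. It was preincubated 4 h at 25 °C with inhibitor at seven concentrations in Tris pH 7.5 buffer (CaCl2, Brij 35, 1% DMSO). Mca-Lys-Pro-Leu-Gly-Leu-Dpa-Ala-Arg-NH2 cleavage was monitored fluorimetrically (ex 325/em 400 nm) every 15 s for 20 min, in triplicate. IC50 via Vi/Vo = 1/(1+[I]/IC50).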

[5] = biological target: Neutrophil collagenase (Homo sapiens, UniProt P22894); assay: Inhibition of MMP8
[6] = biological target: T4, Matrix metalloproteinase-9 (Homo sapiens, UniProt P14780); assay: Inhibition of human recombinant MMP9 expressed in mouse myeloma cells; format: cell-based
Outline: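 Human pro-MMP-9 expressed in transfected mouse myeloma cells, APMA-activated (1 mM, 1 h, 37 °C) and used at 2.7 nM final. Preincubated 4 h at 25 °C with inhibitor at seven concentrations in Tris pH 7.5/CaCl2/Brij 35 buffer with 1% DMSO. Fluorogenic Mca-Lys-Pro-Leu-Gly-Leu-Dpa-Ala-Arg-NH2 hydrolysis (ex 325/em 400 nm) was read every 15 s for 20 min, in triplicate. IC50 via Vi/Vo = 1/(1+[I]/IC50).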

[7] = biological target: T5, Collagenase 3 (Homo sapiens, UniProt P45452); assay: Inhibition of MMP13
Outline: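 Purchased pro-MMP-13 was APMA-activated (1 mM, 0.5 h, 37 °C) and used at 0.66 nM final. It was preincubated with inhibitor (seven concentrations) for 4 h at 25 °C in Tris pH 7.5 buffer with CaCl2, Brij 35 and 1% DMSO. Cleavage of Mca-Lys-Pro-Leu-Gly-Leu-Dpa-Ala-Arg-NH2 was followed by fluorescence (ex 325/em 400 nm) every 15 s for 20 min, in triplicate. IC50 fitted to Vi/Vo = 1/(1+[I]/IC50).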

[8] = biological target: T6, Matrix metalloproteinase-14 (Homo sapiens, UniProt P50281); assay: Inhibition of MMP14
Outline: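 Commercial MMP-14 at 1 nM final, preincubated 4 h at 25 °C with inhibitor at seven concentrations in Tris 50 mM pH 7.5/NaCl/CaCl2/Brij 35 buffer with 1% DMSO. Read-out was fluorogenic substrate Mca-Lys-Pro-Leu-Gly-Leu-Dpa-Ala-Arg-NH2 hydrolysis (ex 325, em 400 nm), recorded every 15 s for 20 min, in triplicate. IC50 from Vi/Vo = 1/(1+[I]/IC50).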

[9] = biological target: T7, Interstitial collagenase (Homo sapiens) (UniProt P03956); assay: Inhibition of human recombinant MMP1 at 100 uM
T7 sequence (whole entry): T1 sequence (P03956 whole entry)

[10] = biological target: T2, Stromelysin-1; assay: Inhibition of MMP3 at 100 uM
Target sequence in this assay (P08254 100-477 limits assumed): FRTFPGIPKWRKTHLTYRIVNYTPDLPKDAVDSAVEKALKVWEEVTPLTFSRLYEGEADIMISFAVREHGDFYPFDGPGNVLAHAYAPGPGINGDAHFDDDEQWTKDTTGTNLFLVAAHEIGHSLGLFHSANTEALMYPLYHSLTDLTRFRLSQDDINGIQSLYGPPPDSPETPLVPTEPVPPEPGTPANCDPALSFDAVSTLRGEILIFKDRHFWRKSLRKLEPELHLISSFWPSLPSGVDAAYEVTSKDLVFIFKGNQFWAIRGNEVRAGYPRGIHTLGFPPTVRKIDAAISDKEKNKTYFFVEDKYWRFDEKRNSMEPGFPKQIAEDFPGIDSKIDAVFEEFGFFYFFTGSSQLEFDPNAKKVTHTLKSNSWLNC

[11] = biological target: T4, Matrix metalloproteinase-9; assay: Inhibition of human recombinant MMP9 expressed in mouse myeloma cells at 100 uM; format: cell-based
[12] = biological target: T5, Collagenase 3; assay: Inhibition of MMP13 at 100 uM
[13] = biological target: T8, Matrilysin (Homo sapiens) (UniProt P09237); assay: Inhibition of MMP7 at 100 uM
T8 sequence (whole entry): T3 sequence (P09237 whole entry)

[14] = biological target: T6, Matrix metalloproteinase-14; conditions: 100 uM

72 kDa type IV collagenase, sequence (P08253 whole entry): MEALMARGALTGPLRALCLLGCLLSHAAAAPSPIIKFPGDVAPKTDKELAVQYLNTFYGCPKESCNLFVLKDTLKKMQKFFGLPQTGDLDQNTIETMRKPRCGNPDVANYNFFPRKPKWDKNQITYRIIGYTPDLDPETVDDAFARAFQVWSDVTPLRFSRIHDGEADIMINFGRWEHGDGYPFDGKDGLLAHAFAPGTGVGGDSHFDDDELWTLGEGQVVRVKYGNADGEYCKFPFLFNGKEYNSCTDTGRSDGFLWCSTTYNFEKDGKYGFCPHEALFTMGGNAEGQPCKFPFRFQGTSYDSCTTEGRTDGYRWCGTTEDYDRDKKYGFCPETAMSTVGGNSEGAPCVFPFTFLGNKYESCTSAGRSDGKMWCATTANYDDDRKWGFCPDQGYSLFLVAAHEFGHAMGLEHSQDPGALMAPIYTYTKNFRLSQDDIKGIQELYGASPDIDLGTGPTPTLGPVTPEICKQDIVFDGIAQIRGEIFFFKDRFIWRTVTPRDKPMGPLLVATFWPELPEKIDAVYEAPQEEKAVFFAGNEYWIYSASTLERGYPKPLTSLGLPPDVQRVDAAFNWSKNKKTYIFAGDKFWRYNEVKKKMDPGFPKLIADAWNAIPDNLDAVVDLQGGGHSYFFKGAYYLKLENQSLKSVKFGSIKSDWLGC
Neutrophil collagenase, sequence (P22894 whole entry): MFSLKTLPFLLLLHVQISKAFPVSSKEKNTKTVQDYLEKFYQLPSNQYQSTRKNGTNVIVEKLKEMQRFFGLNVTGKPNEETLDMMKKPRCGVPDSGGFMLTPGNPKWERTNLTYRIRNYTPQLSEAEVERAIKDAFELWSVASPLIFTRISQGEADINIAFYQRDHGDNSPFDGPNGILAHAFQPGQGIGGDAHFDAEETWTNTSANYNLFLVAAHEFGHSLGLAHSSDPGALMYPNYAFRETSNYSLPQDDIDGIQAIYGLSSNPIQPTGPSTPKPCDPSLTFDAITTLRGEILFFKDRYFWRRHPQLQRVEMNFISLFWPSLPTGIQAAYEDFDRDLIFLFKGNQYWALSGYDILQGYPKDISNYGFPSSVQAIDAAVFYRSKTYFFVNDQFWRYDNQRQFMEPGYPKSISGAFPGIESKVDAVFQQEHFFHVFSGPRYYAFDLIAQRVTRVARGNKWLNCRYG
T4 sequence (P14780 whole entry): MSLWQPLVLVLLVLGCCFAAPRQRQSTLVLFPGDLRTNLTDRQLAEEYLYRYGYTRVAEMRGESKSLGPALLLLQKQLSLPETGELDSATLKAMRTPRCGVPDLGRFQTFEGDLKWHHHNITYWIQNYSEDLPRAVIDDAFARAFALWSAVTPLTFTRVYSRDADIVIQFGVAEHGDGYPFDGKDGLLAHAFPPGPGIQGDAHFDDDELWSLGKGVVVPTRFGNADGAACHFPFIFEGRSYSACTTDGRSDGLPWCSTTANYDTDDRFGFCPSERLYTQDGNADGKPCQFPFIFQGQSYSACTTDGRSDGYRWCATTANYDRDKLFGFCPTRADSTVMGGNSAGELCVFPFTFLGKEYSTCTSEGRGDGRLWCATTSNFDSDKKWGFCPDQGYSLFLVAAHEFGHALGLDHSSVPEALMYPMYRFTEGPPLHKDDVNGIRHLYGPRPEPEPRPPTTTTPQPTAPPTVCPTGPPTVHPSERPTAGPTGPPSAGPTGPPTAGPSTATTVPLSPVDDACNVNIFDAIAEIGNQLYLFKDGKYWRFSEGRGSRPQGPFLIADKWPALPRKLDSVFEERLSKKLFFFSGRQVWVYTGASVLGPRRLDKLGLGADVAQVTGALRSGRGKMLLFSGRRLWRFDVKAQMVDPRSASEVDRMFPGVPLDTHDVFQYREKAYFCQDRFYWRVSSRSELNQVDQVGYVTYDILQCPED

| SMILES | IC50 [1] [nM] | IC50 [2] [nM] | IC50 [3] [nM] | IC50 [4] [nM] | IC50 [5] [nM] | IC50 [6] [nM] | IC50 [7] [nM] | IC50 [8] [nM] | inhibition [9] [%] | inhibition [10] [%] | inhibition [11] [%] | inhibition [12] [%] | inhibition [13] [%] | inhibition [14] [%] |
| --- | --- | --- | --- | --- | --- | --- | --- | --- | --- | --- | --- | --- | --- | --- |
| CC(C)[C@H](NS(=O)(=O)c1ccc(-c2ccc(Cl)cc2)cc1)P(=O)(O)O | 77 | 8.7 | 28 | 1700 | 0.81 | 21 | 5.3 | 47 | – | – | – | – | – | – |
| COc1ccc(CCc2ccc(S(=O)(=O)N[C@@H](C(C)C)P(=O)(O)O)cc2)cc1 | – | 790 | – | 130000 | 110 | 680 | 480 | 40000 | 9 | 31 | – | – | – | – |
| COc1ccc(-c2ccc(S(=O)(=O)N[C@H](C(C)C)P(=O)(O)O)cc2)cc1 | – | 1100 | – | – | – | – | – | – | 5 | 16 | 40 | 68 | 17 | 63 |
| Cc1cccc(-c2ccc(S(=O)(=O)N[C@@H](C(C)C)P(=O)(O)O)cc2)c1 | 320 | 24 | 230 | 1100 | 0.4 | 64 | 15 | 26 | – | – | – | – | – | – |
| COc1ccc(-c2ccc(S(=O)(=O)N[C@@H](C(C)C)P(=O)(O)O)cc2)cc1 | 150 | 1.5 | 52 | 460 | – | 8 | 2.6 | 79 | – | – | – | – | – | – |
| CCOc1ccc(-c2ccc(S(=O)(=O)N[C@@H](C(C)C)P(=O)(O)O)cc2)cc1 | 450 | 0.39 | 12 | 450 | 0.37 | 0.56 | 1.1 | 11 | – | – | – | – | – | – |
| CC(C)[C@H](NS(=O)(=O)c1ccc(-c2cccc(Cl)c2)cc1)P(=O)(O)O | 320 | 30 | 440 | 2900 | 1.3 | 160 | 24 | 75 | – | – | – | – | – | – |

The next lines start with the values.

| IC50 [1] [nM] | IC50 [2] [nM] | IC50 [3] [nM] | IC50 [4] [nM] | IC50 [5] [nM] | IC50 [6] [nM] | IC50 [7] [nM] | IC50 [8] [nM] | inhibition [9] [%] | inhibition [10] [%] | inhibition [11] [%] | inhibition [12] [%] | inhibition [13] [%] | inhibition [14] [%] | SMILES |
| --- | --- | --- | --- | --- | --- | --- | --- | --- | --- | --- | --- | --- | --- | --- |
| 590 | 53 | 1200 | 20000 | 2.4 | 170 | 63 | 180 | – | – | – | – | – | – | CC(C)[C@H](NS(=O)(=O)c1ccc(-c2cccc(F)c2)cc1)P(=O)(O)O |
| – | 980 | – | 50000 | 260 | 7100 | 820 | 6000 | 33 | 34 | – | – | – | – | CC(C)[C@H](NS(=O)(=O)c1ccc(CCc2ccccc2)cc1)P(=O)(O)O |
| 98 | 2.3 | 45 | 150 | 0.39 | 4.1 | 3.3 | 11 | – | – | – | – | – | – | Cc1ccc(-c2ccc(S(=O)(=O)N[C@@H](C(C)C)P(=O)(O)O)cc2)cc1 |
| 160 | 20 | 150 | 1400 | 1.1 | 59 | 13 | 32 | – | – | – | – | – | – | CC(C)[C@H](NS(=O)(=O)c1ccc(-c2ccc(F)cc2)cc1)P(=O)(O)O |
| 600 | 1.8 | 36 | 2000 | 1.5 | 24 | 4.2 | 130 | – | – | – | – | – | – | CC(C)Oc1ccc(-c2ccc(S(=O)(=O)N[C@@H](C(C)C)P(=O)(O)O)cc2)cc1 |
